We go through two compounds from ChEMBL document CHEMBL1914352, “Design, synthesis, docking, and biological evaluation of novel diazide-containing isoxazole- and pyrazole-based histone deacetylase probes” (J Med Chem, 2011).

Experiment [1] has as its system HeLa. As to the kind of experiment: cells. The following applies: Homo sapiens, 48 h. Type of experiment: functional, cell-based.
Experiment [2] has as its system HeLa. Description: cells. Type of experiment: functional, cell-based. The following applies: Homo sapiens, 72 h.
Experiment [3] concerns HepG2. As to the kind of experiment: cells. Type of experiment: functional, cell-based. As to conditions: Homo sapiens, HepG2, 24 h.
The next experiment deals with T1, Histone deacetylase 11 (Homo sapiens, UniProt Q96DB2).
T1 sequence (Q96DB2 whole entry): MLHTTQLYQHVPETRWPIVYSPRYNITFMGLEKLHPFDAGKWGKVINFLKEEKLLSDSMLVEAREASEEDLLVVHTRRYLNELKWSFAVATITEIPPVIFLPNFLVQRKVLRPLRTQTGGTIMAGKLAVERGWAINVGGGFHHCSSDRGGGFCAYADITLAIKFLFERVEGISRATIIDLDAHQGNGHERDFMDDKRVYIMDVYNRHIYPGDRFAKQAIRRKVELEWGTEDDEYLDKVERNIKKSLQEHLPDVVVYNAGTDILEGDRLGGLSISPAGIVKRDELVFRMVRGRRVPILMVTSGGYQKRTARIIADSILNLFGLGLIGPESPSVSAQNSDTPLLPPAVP
As to the kind of experiment: Inhibition of human recombinant HDAC11 using fluorophore-conjugated substrate Boc-L-Lys(Ac)-AMC after 60 mins.

The next experiment addresses Histone deacetylase 9 (Homo sapiens, UniProt Q9UKV0). As to the kind of experiment: Inhibition of human recombinant HDAC9 using fluorophore-conjugated substrate Boc-L-Lys(Ac)-AMC after 60 mins.
Experiment [4] has as its target T2, Protein deacetylase HDAC6 (Homo sapiens, UniProt Q9UBN7).
T2 sequence (Q9UBN7 whole entry): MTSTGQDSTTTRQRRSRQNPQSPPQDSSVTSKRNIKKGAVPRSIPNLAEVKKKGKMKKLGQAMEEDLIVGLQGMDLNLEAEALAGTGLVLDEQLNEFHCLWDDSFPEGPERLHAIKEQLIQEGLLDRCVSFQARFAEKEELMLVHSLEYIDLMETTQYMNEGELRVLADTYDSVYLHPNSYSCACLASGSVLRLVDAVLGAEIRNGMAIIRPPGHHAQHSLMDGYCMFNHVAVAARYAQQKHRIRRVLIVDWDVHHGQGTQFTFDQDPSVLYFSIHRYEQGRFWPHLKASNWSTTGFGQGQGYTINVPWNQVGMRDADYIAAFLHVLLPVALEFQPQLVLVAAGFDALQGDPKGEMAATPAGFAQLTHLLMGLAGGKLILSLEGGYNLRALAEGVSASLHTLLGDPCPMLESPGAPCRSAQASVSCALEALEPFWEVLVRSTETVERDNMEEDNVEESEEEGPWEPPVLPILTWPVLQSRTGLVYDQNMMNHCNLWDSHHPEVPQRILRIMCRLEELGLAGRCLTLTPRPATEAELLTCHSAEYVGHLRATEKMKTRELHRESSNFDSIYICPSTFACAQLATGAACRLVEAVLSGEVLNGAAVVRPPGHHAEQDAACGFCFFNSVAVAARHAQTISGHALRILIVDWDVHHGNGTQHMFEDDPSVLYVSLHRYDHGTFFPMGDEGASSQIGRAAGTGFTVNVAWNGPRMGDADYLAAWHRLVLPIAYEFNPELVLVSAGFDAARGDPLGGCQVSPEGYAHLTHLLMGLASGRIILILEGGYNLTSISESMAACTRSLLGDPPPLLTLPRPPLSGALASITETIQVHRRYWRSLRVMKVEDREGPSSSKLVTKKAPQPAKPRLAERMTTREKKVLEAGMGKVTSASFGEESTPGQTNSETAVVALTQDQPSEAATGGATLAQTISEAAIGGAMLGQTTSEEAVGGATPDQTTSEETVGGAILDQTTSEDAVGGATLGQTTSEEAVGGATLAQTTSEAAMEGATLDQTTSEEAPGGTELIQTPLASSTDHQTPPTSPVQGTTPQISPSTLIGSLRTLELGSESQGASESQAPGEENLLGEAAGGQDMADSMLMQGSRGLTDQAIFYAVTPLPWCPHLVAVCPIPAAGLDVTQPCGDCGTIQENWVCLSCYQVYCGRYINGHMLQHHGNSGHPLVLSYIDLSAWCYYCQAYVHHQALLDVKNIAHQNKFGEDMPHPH
Description: Inhibition of human recombinant HDAC6 using fluorophore-conjugated substrate Boc-L-Lys(Ac)-AMC after 60 mins.

Experiment [5] deals with Histone deacetylase (Homo sapiens) (UniProt Q13547+O15379+Q9UBN7+Q92769+Q9UQL6+Q8WUI4+Q9BY41+Q96DB2+P56524+Q9UKV0+Q969S8). Description: Inhibition of HDAC in retinoic acid-differentiated human SH-SY5Y cells assessed as increase in histone H4 acetylation at 1 uM after 24 hrs by Western blot analysis. Type of experiment: cell-based. On the technique in general: A western blot detects proteins with antibodies after separation by electrophoresis.

The subject of a further experiment is SH-SY5Y. Description: Neuroprotective activity against LY294002-induced stress in retinoic acid differentiated human SH-SY5Y cells assessed as cell survival at 0.5 uM. Type of experiment: functional, cell-based. The procedure, abridged: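 SH-SY5Y cells are differentiated for 7–8 days in 1% FBS medium with 10 µM retinoic acid, then seeded at 2×10^4 cells/well in 1% FBS medium with 5 µM RA. After 24 h they go into phenol-red-free 1% FBS/RA medium with DMSO or 0.5–50 µM inhibitor, without or with 100 µM LY294002, for 24 h. Readout: XTT viability as % survival vs vehicle, four replicates ± SD, one-way ANOVA with Dunnett.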

The target of a further experiment is T3, Interstitial collagenase (Homo sapiens, UniProt P03956).
T3 sequence (P03956 whole entry): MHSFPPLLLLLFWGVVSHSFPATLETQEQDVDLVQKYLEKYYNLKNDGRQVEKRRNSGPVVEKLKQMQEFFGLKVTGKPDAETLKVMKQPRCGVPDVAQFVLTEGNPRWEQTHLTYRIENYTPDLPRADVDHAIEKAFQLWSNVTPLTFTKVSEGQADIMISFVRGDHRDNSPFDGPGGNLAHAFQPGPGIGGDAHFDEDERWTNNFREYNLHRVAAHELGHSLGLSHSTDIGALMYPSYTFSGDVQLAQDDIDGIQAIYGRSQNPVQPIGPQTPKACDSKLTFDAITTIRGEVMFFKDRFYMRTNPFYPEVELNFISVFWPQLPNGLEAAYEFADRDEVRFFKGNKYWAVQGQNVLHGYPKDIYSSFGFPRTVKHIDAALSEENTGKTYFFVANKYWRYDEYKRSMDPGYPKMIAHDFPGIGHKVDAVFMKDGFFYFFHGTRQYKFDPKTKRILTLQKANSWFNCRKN
As to the kind of experiment: Inhibition of MMP1.

The test system of experiment [6] is HepG2. As to the kind of experiment: Induction of apoptosis in human HepG2 cells assessed as cleavage of caspase 3 at 1 to 10 uM after 14 hrs by Western blot analysis. Type of experiment: functional, cell-based. The procedure, abridged:
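HepG2 cells are seeded at 2.7×10^5 cells/well in D7 medium (DMEM, 7% FBS), refed after 24 h, and after 1 h at 37 °C treated with DMSO or 1, 5 or 10 µM inhibitor. Lysis is in ice-cold 1% CHAPSO buffer (50 mM Hepes pH 7.4), 45 min at 4 °C. Immunoblots are probed for cleaved caspase 3 Asp175, acetyl-Lys373 p53, total p53 and GAPDH, detected by chemiluminescence, with band densitometry.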

The source made the active and inactive calls. No cut-off for these calls is given here. Bounds are passed on as bounds.

One may read the EC50 as the concentration needed to bring the measured effect to its halfway point. Read a low EC50 as a more potent agent. By IC50 is commonly meant the concentration at which inhibition is half-maximal.

Sequence of Histone deacetylase 9 (Q9UKV0 whole entry): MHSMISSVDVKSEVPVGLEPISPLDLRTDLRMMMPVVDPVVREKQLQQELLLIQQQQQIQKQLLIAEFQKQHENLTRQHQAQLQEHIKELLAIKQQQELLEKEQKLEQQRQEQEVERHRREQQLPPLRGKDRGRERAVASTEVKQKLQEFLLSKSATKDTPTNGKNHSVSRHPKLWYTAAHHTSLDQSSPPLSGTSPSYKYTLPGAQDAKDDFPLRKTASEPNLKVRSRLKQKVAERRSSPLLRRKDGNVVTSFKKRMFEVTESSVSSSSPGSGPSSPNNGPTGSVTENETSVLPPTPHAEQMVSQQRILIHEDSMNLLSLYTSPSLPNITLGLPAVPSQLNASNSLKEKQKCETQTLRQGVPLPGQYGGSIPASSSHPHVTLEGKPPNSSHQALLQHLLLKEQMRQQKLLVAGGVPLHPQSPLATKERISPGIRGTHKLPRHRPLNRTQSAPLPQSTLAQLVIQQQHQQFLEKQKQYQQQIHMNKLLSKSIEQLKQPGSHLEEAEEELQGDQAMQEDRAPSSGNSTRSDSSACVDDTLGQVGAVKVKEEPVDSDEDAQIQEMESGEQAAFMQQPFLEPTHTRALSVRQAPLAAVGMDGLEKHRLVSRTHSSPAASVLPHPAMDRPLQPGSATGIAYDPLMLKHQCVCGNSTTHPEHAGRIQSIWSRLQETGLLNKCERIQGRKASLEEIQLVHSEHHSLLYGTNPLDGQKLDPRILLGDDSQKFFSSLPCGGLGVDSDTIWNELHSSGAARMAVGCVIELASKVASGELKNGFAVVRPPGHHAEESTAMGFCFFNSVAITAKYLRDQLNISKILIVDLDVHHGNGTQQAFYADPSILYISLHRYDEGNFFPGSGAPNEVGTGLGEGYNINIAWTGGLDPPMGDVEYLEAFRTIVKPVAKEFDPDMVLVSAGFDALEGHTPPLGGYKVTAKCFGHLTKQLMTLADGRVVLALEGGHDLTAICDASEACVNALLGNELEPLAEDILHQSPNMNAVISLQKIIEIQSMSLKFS

Consider `[N-]=[N+]=NCc1cc(Cn2cc(NC(=O)CCCCCCC(=O)NO)cn2)cc(N=[N+]=[N-])c1`, for which the concentration giving a half-maximal response (EC50) in the experiment with HeLa [1] was 23700 nM; in the experiment with HeLa [2], 15000 nM; with HepG2 [3], more than 50000 nM. The IC50 came out at 476 nM at Histone deacetylase 11, 704 nM at Histone deacetylase 9 and 274 nM in [4]. In addition, the inhibition result in experiment [5] is “Active”. Further, the outcome in the experiment on SH-SY5Y was Active.
Take `[N-]=[N+]=NCc1cc(N=[N+]=[N-])cc(C(=O)Nc2ccc(-c3cc(C(=O)NCCCCCCC(=O)NO)no3)cc2)c1`: the EC50 with HeLa [1] was 10700 nM; in the experiment with HeLa [2], 4700 nM; in the experiment on HepG2 [3], more than 50000 nM. Moreover, the IC50 against Interstitial collagenase was 108000 nM; at Histone deacetylase 11, 116 nM; on Histone deacetylase 9 it was 37.8 nM; in [4], 47 nM. Besides, the inhibition result in experiment [5] is “Active”. The result with HepG2 [6] was Active.
